Measured values reported in ChEMBL document CHEMBL2401613, “Benzofused hydroxamic acids: useful fragments for the preparation of histone deacetylase inhibitors. Part 1: hit identification” (Bioorg Med Chem Lett, 2013).
Converted amounts (≈) assume the structure as drawn.

What was measured:
[1] = Aqueous solubility of the compound at pH 7.4; assay type: physicochemical
[2] = molecular target: T1, Histone deacetylase (Homo sapiens) (UniProt Q13547+O15379+Q9UBN7+Q92769+Q9UQL6+Q8WUI4+Q9BY41+Q96DB2+P56524+Q9UKV0+Q969S8); test: Inhibition of HDAC (unknown origin) at 0.1 uM; assay type: protein assay
Procedure, shortened: (§1)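 HeLa nuclear extract HDAC incubated with an acetylated-lysine substrate and inhibitor. Deacetylated substrate mixed with developer gives a fluorophore, read at ex/em 335/460 nm. Two-point screen at 0.1 and 1.0 µM, expressed as % inhibition. Triplicate determinations, averaged.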

[3] = molecular target: T1, Histone deacetylase (Homo sapiens); test: Inhibition of HDAC (unknown origin) at 1 uM; assay type: protein assay; procedure, shortened: as §1
HCT-116 [4] = test: Cytotoxicity against human HCT116 cells after 5 days by Alamar Blue assay; assay type: functional, cell-based; conditions: HCT-116, 120 h
Procedure, shortened: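 Colon cancer HCT-116 cells were seeded in complete medium, and inhibitors were added after 24 h at 0.1–100 µM in quadruplicate. After 5 days, Alamar Blue was added and plates were incubated a further 4 h. Fluorescence was read at ex 530/em 590 nm. IC50 is the concentration giving 50% inhibition of proliferation.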

HCT-116 [5] = test: Antitumor activity against human HCT116 cells xenografted in CD1 mouse assessed as reduction in tumor volume at 50 mg/kg, po; assay type: functional; parameters: scale not given: the % may be the effect or the level left
Procedure, shortened: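 Female CD1 nude (nu/nu) athymic mice were dosed orally at 50 and 100 mg/kg for 21 days, n = 4 per group. Vehicle control was 0.5% CMC at 10 mL/kg. Read-out was tumor volume inhibition (TVI).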

Histone deacetylase = test: Inhibition of HDAC in human HeLa cells assessed as deacetylation of substrate by fluorescence plate reader analysis; assay type: cell-based
Procedure, shortened: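 Enzyme source: HeLa cell nuclear extract (partially purified HDAC). Extract incubated with an acetylated-lysine substrate in the presence of inhibitor; a developer then releases a fluorophore from the deacetylated substrate, read at ex/em 335/460 nm. IC50 is the concentration giving 50% inhibition of enzymatic activity, from triplicate runs averaged. SAHA and LAQ-xx were positive controls.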

| SMILES | solubility [1] [µg/mL] | inhibition [2] [%] | inhibition [3] [%] | IC50 (Histone deacetylase) [nM] | IC50 (HCT-116 [4]) [nM] | Activity (HCT-116 [5]) [%] |
| --- | --- | --- | --- | --- | --- | --- |
| O=C(NO)c1cc2ccc(CN3CCc4ccccc4C3)cc2s1 |  | 53 | 83 |  | 1300 |  |
| O=C(Cc1ncc[nH]1)Nc1ccc2cc(C(=O)NO)sc2c1 |  | 24 | 78 |  |  |  |
| O=C(NO)c1cc2cccc(Cl)c2s1 |  |  |  | 2910 |  |  |
| O=C(NCc1ccc2cc(C(=O)NO)sc2c1)c1ccco1 |  | 89 | 92 |  | 70 |  |
| O=C(NO)c1cc2ccc(CSc3ccc(F)cc3)cc2s1 |  | < 20 | 24 |  |  |  |
| O=C(NO)c1cc2c(Cl)cccc2s1 |  |  |  | 11630 |  |  |
| O=C(NO)c1cc2ccc(CN(CCO)c3ccccc3)cc2s1 |  | 53 | 76 |  | 1700 |  |
| Cc1ccc2cc(C(=O)NO)sc2c1 |  |  |  | 1760 |  |  |
| O=C(NCc1ccc2cc(C(=O)NO)sc2c1)c1cccnc1 |  | 72 | 84 |  | 730 |  |
| CN(C)c1ccc(CC(=O)Nc2ccc3cc(C(=O)NO)sc3c2)cc1 |  | 57 | 82 |  | 500 |  |
| O=C(NO)c1csc2ccccc12 |  |  |  | 76130 |  |  |
| O=C(NO)c1cc2cccc(C(F)(F)F)c2s1 |  |  |  | 9190 |  |  |
| O=C(NO)c1cc2ccc(COc3ccccc3F)cc2s1 |  | 22 | 58 |  |  |  |
| COc1cccc2sc(C(=O)NO)cc12 |  |  |  | 3790 |  |  |
| COc1cc2cc(C(=O)NO)sc2cc1C |  |  |  | 1350 |  |  |
| O=C(Cc1ccc2c(c1)OCO2)Nc1ccc2cc(C(=O)NO)sc2c1 |  | 55 | 78 |  |  |  |
| CN(C)CCCC(=O)Nc1ccc2cc(C(=O)NO)sc2c1 | 1310 (≈ 4080 µM) | 50 | 79 |  | 2400 |  |
| O=C(NO)c1cc2ccccc2s1 |  |  |  | 2170 |  |  |
| O=C(NO)c1cc2ccsc2s1 |  |  |  | 1080 |  |  |
| N#Cc1cc2ccc(NC(=O)[C@H](N)c3ccccc3)cc2s1 |  | < 20 | < 20 |  |  |  |
| O=C(NO)c1cc2ccc(CN(CCO)Cc3ccccc3)cc2s1 |  | 52 | 80 |  | 830 |  |
| O=C(NO)c1cc2sccc2s1 |  |  |  | 557 |  |  |
| Cc1ccc2cc(C(=O)NO)sc2c1F |  |  |  | 458 |  |  |
| O=C(NO)c1cc2ccc(COc3ccc(F)cc3)cc2s1 |  | < 20 | 31 |  |  |  |
| Cc1cc2sc(C(=O)NO)cc2cc1O |  |  |  | 989 |  |  |
| COc1ccc(CC(=O)Nc2ccc3cc(C(=O)NO)sc3c2)cc1 |  | 75 | 84 |  | 490 |  |
| O=C(NO)c1cc2ccc(COc3cccc(F)c3)cc2s1 |  | 23 | 68 |  |  |  |

Continued, in another order:

| solubility [1] [µg/mL] | inhibition [2] [%] | inhibition [3] [%] | IC50 (Histone deacetylase) [nM] | SMILES | IC50 (HCT-116 [4]) [nM] | Activity (HCT-116 [5]) [%] |
| --- | --- | --- | --- | --- | --- | --- |
| 4 (≈ 11.8 µM) | 28 | 69 |  | O=C(CCc1ccccc1)Nc1ccc2sc(C(=O)NO)cc2c1 |  |  |
| 4 (≈ 12.2 µM) | 59 | 78 |  | O=C(Cc1ccccn1)Nc1ccc2cc(C(=O)NO)sc2c1 | 480 |  |
| 4 (≈ 12.3 µM) | 71 | 85 |  | O=C(Cc1ccccc1)Nc1ccc2cc(C(=O)NO)sc2c1 | 100 | 26 |
|  | 77 | 91 |  | O=C(NO)c1cc2ccc(CN(CCO)C(=O)Nc3ccccc3)cc2s1 | 1400 |  |
|  | 70 | 85 |  | N[C@@H](C(=O)Nc1ccc2cc(C(=O)NO)sc2c1)c1ccccc1 | 500 |  |
| 4 (≈ 12.2 µM) | 66 | 84 |  | O=C(Cc1ccncc1)Nc1ccc2cc(C(=O)NO)sc2c1 | 1800 |  |
| 4 (≈ 12.2 µM) | 49 |  |  | O=C(Cc1cccnc1)Nc1ccc2sc(C(=O)NO)cc2c1 | 17000 |  |
| 4 (≈ 12.8 µM) | 32 | 73 |  | O=C(NO)c1cc2ccc(NCCc3ccccc3)cc2s1 |  |  |
|  | 65 | 83 |  | COc1cccc(CC(=O)Nc2ccc3cc(C(=O)NO)sc3c2)c1 | 600 |  |
| 4 (≈ 12.2 µM) | 49 | 78 |  | O=C(Cc1ccncc1)Nc1ccc2sc(C(=O)NO)cc2c1 | 8600 |  |
|  | 69 | 85 |  | N[C@H](C(=O)Nc1ccc2cc(C(=O)NO)sc2c1)c1ccccc1 | 770 |  |
|  | 44 | 78 |  | N[C@H](CCc1ccccc1)C(=O)Nc1ccc2cc(C(=O)NO)sc2c1 | 320 |  |
|  | 73 | 87 |  | O=C(Cc1ccsc1)Nc1ccc2cc(C(=O)NO)sc2c1 | 110 |  |
| 4 (≈ 11.3 µM) | 27 | 67 |  | CN(C(=O)CCc1ccccc1)c1ccc2sc(C(=O)NO)cc2c1 |  |  |
|  | 71 | 85 |  | N[C@@H](CCc1ccccc1)C(=O)Nc1ccc2cc(C(=O)NO)sc2c1 | 3400 |  |
|  | 60 | 88 |  | O=C(Cc1ccccc1)NCc1ccc2cc(C(=O)NO)sc2c1 | 1200 |  |
|  | 93 | 87 |  | O=C(NCc1ccc2cc(C(=O)NO)sc2c1)c1ccccc1 | 250 |  |
| 4 (≈ 12.2 µM) | 39 | 74 |  | O=C(Cc1ccccn1)Nc1ccc2sc(C(=O)NO)cc2c1 |  |  |
| 4 (≈ 12.3 µM) | 48 | 82 |  | O=C(Cc1ccccc1)Nc1ccc2sc(C(=O)NO)cc2c1 | 1300 |  |
| 4 (≈ 11.8 µM) | 42 | 76 |  | O=C(CCc1ccccc1)Nc1ccc2cc(C(=O)NO)sc2c1 | 2600 |  |
| 4 (≈ 12.2 µM) | 62 | 83 |  | O=C(Cc1cccnc1)Nc1ccc2cc(C(=O)NO)sc2c1 | 3000 |  |
|  | 54 | 81 |  | N[C@@H](Cc1ccccc1)C(=O)Nc1ccc2cc(C(=O)NO)sc2c1 | 5000 |  |
|  | 41 | 77 |  | N[C@H](Cc1ccccc1)C(=O)Nc1ccc2cc(C(=O)NO)sc2c1 | 340 |  |
| 4 (≈ 13.4 µM) | 58 | 79 |  | O=C(NO)c1cc2ccc(NCc3ccccc3)cc2s1 | 1300 |  |
| 4 (≈ 11.3 µM) | 21 | 63 |  | CN(C(=O)CCc1ccccc1)c1ccc2cc(C(=O)NO)sc2c1 |  |  |
| 4 (≈ 12.8 µM) | 28 | 61 |  | O=C(NO)c1cc2cc(NCCc3ccccc3)ccc2s1 |  |  |
|  | 54 | 81 |  | COc1ccccc1CC(=O)Nc1ccc2cc(C(=O)NO)sc2c1 | 550 |  |
| 4 (≈ 13.4 µM) | 28 | 68 |  | O=C(NO)c1cc2cc(NCc3ccccc3)ccc2s1 |  |  |
